The source made the active and inactive calls. The rule behind the calls is not given here.
Tests used:
[1] = Toxicity in Balb/c mouse xenografted with human HCT-116 cells assessed as reduction in body weight at 25 to 100 mg/kg, ip administered for 21 days and measured on day 21; format: organism-based; conditions: in vivo, 504 h, dose 25-100 mg/kg, time 21 day
Outline: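 BALB/c nude mice bearing HCT116 xenografts were dosed once daily by intraperitoneal injection at 25, 50 or 100 mg/kg for 21 days, starting when tumours reached 100-300 mm³. Body weight was tracked over the dosing period and compared with the blank group.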

[2] = system: NCI-H460; experiment: Induction of apoptosis in human NCI-H460 cells assessed as necrotic cells at 2 uM incubated for 48 hrs by annexin V-FITC and PI staining based flow cytometry (reference value: 0.632 %); format: functional
[3] = system: HeLa; experiment: Cytotoxicity against human HeLa cells assessed as effect on cell morphology at 0.5 to 8 micromol incubated for 48 hrs by microscopic analysis; format: functional, cell-based; conditions: dose 0.5-8 µmol
Outline: (§1)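 Five cancer cell lines treated with compound or DMSO (0.1 %) for 48 h. Morphology inspected by light microscopy at 10× objective.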

[4] = target: Histone deacetylase 1 (Homo sapiens, UniProt Q13547); experiment: Inhibition of recombinant human HDAC1 at 10 uM using SIRT1 as substrate incubated for 10 mins followed by substrate addition and measured after 30 mins by fluorescence based assay relative to control; conditions: time 40.0 min
Outline: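 Enzyme inhibition of HDAC1 measured at a single concentration of 10 µM, tested alongside the cell-growth screen.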

[5] = target: Histone deacetylase 2 (Homo sapiens, UniProt Q92769); experiment: Potency index, ratio of IC50 of CS055 to IC50 of compound for inhibition of recombinant human HDAC2 using FLUOR-DE-LYS-Green as substrate incubated for 10 mins followed by substrate addition and measured after 30 mins by fluorescence based assay
[6] = system: HepG2; experiment: Antiproliferative activity against human HepG2 cells assessed as reduction in cell growth at 8 uM incubated for 72 hrs by CCK-8 assay relative to control; format: functional
[7] = system: NCI-H460; experiment: Induction of apoptosis in human NCI-H460 cells assessed as late apoptotic cells at 1 uM incubated for 48 hrs by annexin V-FITC and PI staining based flow cytometry (reference value: 6.11 %); format: functional
[8] = Half life in ICR mouse at 20 mg/kg, ip measured upto 24 hrs by LC-MS/MS analysis; conditions: in vivo
[9] = system: HeLa; experiment: Induction of apoptosis in human HeLa cells assessed as necrotic cells at 0.5 uM incubated for 48 hrs by annexin V-FITC and PI staining based flow cytometry (reference value: 0.124 %); format: functional
[10] = system: HCT-116; experiment: Antitumor activity against human HCT-116 cells xenografted in Balb/c mouse assessed as tumor growth inhibition at 50 mg/kg, ip administered for 21 days and measured on day 21 relative to control; format: functional; conditions: HCT-116, ip, 504 h, time 21 day, read-out: GI
Outline: (§2)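 HCT116 xenografts in BALB/c nude mice. Dosing started when tumours reached 100–300 mm³: intraperitoneal injection once daily for 21 days at 25, 50 or 100 mg/kg, versus blank. Body weight monitored. Tumour growth inhibition computed against blank.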

[11] = system: A-375; experiment: Antimigratory activity against human A-375 cells assessed as inhibition of migration at 0.5 uM incubated for 48 hrs by microscopic based wound healing test; format: functional, cell-based
Outline: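 Scratch (wound-healing) migration assay in A375 and H460 cells seeded in 12-well plates. Cells exposed to compound, CS055, roscovitine or DMSO blank for 48 h. At least two independent experiments.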

[12] = system: HeLa; experiment: Induction of cell cycle arrest in human HeLa cells assessed as G2/M phase at 0.5 uM incubated for 24 hrs by PI staining based flow cytometry (reference value: 7.89 %); format: functional
Outline: (§3)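 Treatment at 2, 1 and 0.5 μM for 24 h, alongside CS055 and roscovitine, against a DMSO (0.1 %) blank. Cells then stained with propidium iodide and analyzed by flow cytometry.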

[13] = system: A-375; experiment: Induction of apoptosis in human A-375 cells assessed as viable cells at 1 uM incubated for 48 hrs by annexin V-FITC and PI staining based flow cytometry (reference value: 96.3 %); format: functional; conditions: read-out: Activity
[14] = system: A-375; experiment: Induction of ROS accumulation in human A-375 cells at 1 uM incubated for 24 hrs by DCFH-DA staining based confocal microscopic analysis; format: functional, cell-based
Outline: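 A375 cells treated at 1 µM or with DMSO blank for 24 h. Intracellular ROS detected with the fluorescent dye DCFH-DA.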

[15] = system: A-375; experiment: Induction of cell cycle arrest in human A-375 cells assessed as reduction in G0/G1 phase at 0.5 to 2 uM incubated for 24 hrs by PI staining based flow cytometry; format: functional; conditions: dose 0.5-2 µM; outline: as §3
[16] = AUC (0 to t) in ICR mouse at 4 mg/kg, iv measured upto 24 hrs by LC-MS/MS analysis; format: ADME, organism-based; set-up: route intravenous, dose 4 mg/kg, time <=24; conditions: in vivo
Outline: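 Male ICR mice (N=9). Single dose, either 4 mg/kg intravenous or 20 mg/kg intraperitoneal. Parameters derived: T1/2, Tmax, Cmax, AUC0-t, MRT0-t and CL, with F for the intraperitoneal arm.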

[17] = Cmax in ICR mouse at 20 mg/kg, ip measured upto 24 hrs by LC-MS/MS analysis; conditions: in vivo
[18] = system: HCT-116; experiment: Induction of apoptosis in human HCT-116 cells assessed as early apoptotic cells at 0.5 uM incubated for 48 hrs by annexin V-FITC and PI staining based flow cytometry (reference value: 4.14 %); format: functional
[19] = system: HeLa; experiment: Induction of apoptosis in human HeLa cells assessed as late apoptotic cells at 2 uM incubated for 48 hrs by annexin V-FITC and PI staining based flow cytometry (reference value: 0.870 %); format: functional
[20] = system: NCI-H460; experiment: Antiproliferative activity against human H460 cells assessed as reduction in cell growth at 2 uM incubated for 72 hrs by CCK-8 assay relative to control; format: functional
[21] = system: A-375; experiment: Induction of apoptosis in human A-375 cells assessed as viable cells at 0.5 uM incubated for 48 hrs by annexin V-FITC and PI staining based flow cytometry (reference value: 96.3 %); format: functional; conditions: read-out: Activity
[22] = system: HCT-116; experiment: Antitumor activity against human HCT-116 cells xenografted in Balb/c mouse assessed as tumor growth inhibition at 25 mg/kg, ip administered for 21 days and measured on day 21 relative to control; format: functional; conditions: HCT-116, ip, 504 h, time 21 day, read-out: GI; outline: as §2
[23] = system: NCI-H460; experiment: Antiproliferative activity against human NCI-H460 cells assessed as reduction in cell growth incubated for 72 hrs by CCK-8 assay; format: functional, cell-based; conditions: NCI-H460, 72 h
Outline: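 IC50 by CCK-8 assay across five solid-tumour lines (HCT116, HepG2, H460, HeLa, A375). Run only for compounds chosen after the single-concentration screen, with CS055 and roscovitine as references.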

[24] = system: HeLa; experiment: Induction of apoptosis in human HeLa cells assessed as late apoptotic cells at 1 uM incubated for 48 hrs by annexin V-FITC and PI staining based flow cytometry (reference value: 0.870 %); format: functional
[25] = system: A-375; experiment: Inhibition of HDAC in human A-375 cells assessed as increase the acetylation of histone H3 at 1 uM incubated for 12 hrs by DAPI and immunofluorescence staining based confocal microscopic analysis; format: cell-based
[26] = system: HCT-116; experiment: Cytotoxicity against human HCT-116 cells assessed as effect on cell morphology at 0.5 to 8 micromol incubated for 48 hrs by microscopic analysis; format: functional, cell-based; conditions: dose 0.5-8 µmol; outline: as §1

Chain of Histone deacetylase 1 (Q13547 whole entry): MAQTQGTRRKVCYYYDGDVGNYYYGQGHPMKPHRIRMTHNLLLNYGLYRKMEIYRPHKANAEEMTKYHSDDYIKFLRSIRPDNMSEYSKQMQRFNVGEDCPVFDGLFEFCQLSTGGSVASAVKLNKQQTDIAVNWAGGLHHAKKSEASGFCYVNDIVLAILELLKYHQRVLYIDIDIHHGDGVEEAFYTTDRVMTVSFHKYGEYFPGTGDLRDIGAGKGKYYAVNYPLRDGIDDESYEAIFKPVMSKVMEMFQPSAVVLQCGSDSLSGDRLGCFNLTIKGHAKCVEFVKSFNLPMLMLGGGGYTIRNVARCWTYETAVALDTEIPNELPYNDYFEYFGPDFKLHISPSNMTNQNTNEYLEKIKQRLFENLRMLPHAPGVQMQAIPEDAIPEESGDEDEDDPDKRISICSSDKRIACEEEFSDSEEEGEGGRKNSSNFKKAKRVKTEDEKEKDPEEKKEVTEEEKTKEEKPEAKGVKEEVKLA
Chain of Histone deacetylase 2 (Q92769 whole entry): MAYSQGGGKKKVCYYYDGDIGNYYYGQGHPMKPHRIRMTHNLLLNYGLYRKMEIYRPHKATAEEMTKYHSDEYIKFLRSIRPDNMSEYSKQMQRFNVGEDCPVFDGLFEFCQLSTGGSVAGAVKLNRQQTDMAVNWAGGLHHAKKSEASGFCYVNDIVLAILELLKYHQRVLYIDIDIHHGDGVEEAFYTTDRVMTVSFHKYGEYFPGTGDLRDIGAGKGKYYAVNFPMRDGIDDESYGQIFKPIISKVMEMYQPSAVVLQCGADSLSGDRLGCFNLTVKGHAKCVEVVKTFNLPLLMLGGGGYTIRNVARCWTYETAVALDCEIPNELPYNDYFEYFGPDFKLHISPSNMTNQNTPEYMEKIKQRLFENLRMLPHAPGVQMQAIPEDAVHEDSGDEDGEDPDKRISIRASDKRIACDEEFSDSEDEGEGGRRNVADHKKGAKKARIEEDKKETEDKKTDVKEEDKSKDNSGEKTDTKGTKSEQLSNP

With `Cc1ccc(Nc2nc(Cl)nc3c2ncn3Cc2ccc(C(=O)Nc3ccccc3N)cc2)cc1` the Activity [1] was “Non-Toxic”, the Activity [2] was 9.03% and the Activity [3] was “Active”. The inhibition [4] was 88.7%, the Ratio IC50 [5] was 2 and the inhibition at 8 µM [6] was 82%. It also gave an Activity [7] of 17.5%, a half-life [8] of 2.84 h and an Activity [9] of 0.31%. The inhibition in vivo at 50 mg/kg [10] was 40%, the inhibition [11] was “Active” and the Activity [12] was 51.85%. The viability at 1 µM [13] was 8.06%, the Activity [14] was “Active” and the Activity [15] was “Active”. For the same compound, the AUC(0-t) at 24 h [16] was 2850 ng·h/mL, the Cmax [17] was 1360 ng/mL and the Activity [18] was 60.7%. For the same compound, the Activity [19] was 14.1%, the inhibition at 2 µM [20] was 67.3% and the viability at 0.5 µM [21] was 16.4%. For the same compound, the inhibition in vivo at 25 mg/kg [22] was 28%, the IC50 [23] was 1590 nM and the Activity [24] was 8.63%. The inhibition [25] was “Active” and the Activity [26] was “Active”.
